Experiments:
Assay type in all cases: functional
[1] = test system: SK-MEL-5; assay: Anticancer activity against human SK-MEL-5 cells after 48 hrs by SRB assay; conditions: SK-MEL-5, 48 h; for CC50: read-out: LC50 (the source's name)
[2] = test system: EKVX; assay: Anticancer activity against human EKVX cells after 48 hrs by SRB assay
Summary of the method: (§1)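 NCI five-dose screen. Cells in RPMI 1640 with 5% FBS and 2 mM L-glutamine, seeded at 5000–40,000 cells/well according to doubling time, then pre-incubated 24 h at 37 °C in 5% CO2. Drugs dissolved in DMSO, five concentrations by 10-fold or 1/2-log dilution. Cells fixed with TCA, SRB-stained, A515 read. IC50 solved from [(Ti−Tz)/(C−Tz)]×100 = 50.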

[3] = test system: NCI-H322M; assay: Anticancer activity against human NCI-H322M cells after 48 hrs by SRB assay; conditions: for CC50: read-out: LC50 (the source's name)
[4] = test system: M14; assay: Anticancer activity against human M14 cells after 48 hrs by SRB assay; conditions: M14, 48 h; for CC50: read-out: LC50 (the source's name); summary of the method: as §1
[5] = test system: KM12; assay: Anticancer activity against human KM12 cells after 48 hrs by SRB assay; conditions: KM12, 48 h; for CC50: read-out: LC50 (the source's name); summary of the method: as §1
[6] = test system: HT-29; assay: Anticancer activity against human HT-29 cells after 48 hrs by SRB assay; conditions: HT-29, 48 h; for CC50: read-out: LC50 (the source's name); summary of the method: as §1
[7] = test system: NCI-H226; assay: Anticancer activity against human NCI-H226 cells after 48 hrs by SRB assay; conditions: NCI-H226, 48 h
[8] = test system: IGROV-1; assay: Anticancer activity against human IGROV1 cells after 48 hrs by SRB assay; conditions: IGROV-1, 48 h; for CC50: read-out: LC50 (the source's name); summary of the method: as §1
[9] = test system: MDA-MB-231; assay: Anticancer activity against human MDA-MB-231 cells after 48 hrs by SRB assay; conditions: MDA-MB-231, 48 h; for CC50: read-out: LC50 (the source's name); summary of the method: as §1
[10] = test system: MDA-MB-468; assay: Anticancer activity against human MDA-MB-468 cells after 48 hrs by SRB assay; conditions: MDA-MB-468, 48 h; for CC50: read-out: LC50 (the source's name)
[11] = test system: HL-60(TB); assay: Anticancer activity against human HL-60(TB) cells after 48 hrs by SRB assay; conditions: HL-60, 48 h
Summary of the method: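 NCI-60 five-dose screen. Cells grown in RPMI 1640 with 5% FBS and 2 mM L-glutamine, seeded at 5000–40,000 cells/well, and held 24 h at 37 °C and 5% CO₂ before drug. DMSO stocks were diluted into five concentrations (10-fold or ½-log steps). Settled suspension cells were fixed with cold TCA, SRB-stained, and read at 515 nm. […] was taken where [(Ti−Tz)/(C−Tz)]×100 = 50.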

[12] = test system: UACC-62; assay: Anticancer activity against human UACC62 cells after 48 hrs by SRB assay; conditions: UACC-62, 48 h; for CC50: read-out: LC50 (the source's name)
Summary of the method: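 NCI-60 five-dose mode: cells in RPMI 1640 with 5% FBS and 2 mM glutamine, plated at 5000–40,000 cells/well, and preincubated 24 h, with time-zero plates TCA-fixed. Drug given at five concentrations (10-fold or ½-log serial dilutions). Cold TCA fixation 60 min at 4 °C, SRB stain, Tris solubilization, A515. IC50 taken where [(Ti−Tz)/(C−Tz)]×100 = 50.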

[13] = test system: SF-268; assay: Anticancer activity against human SF268 cells after 48 hrs by SRB assay; conditions: SF-268, 48 h; for CC50: read-out: LC50 (the source's name)
[14] = test system: RXF 393; assay: Anticancer activity against human RXF393 cells after 48 hrs by SRB assay; conditions: RXF 393, 48 h; for CC50: read-out: LC50 (the source's name)
[15] = test system: SF-539; assay: Anticancer activity against human SF539 cells after 48 hrs by SRB assay; conditions: SF-539, 48 h; for CC50: read-out: LC50 (the source's name)
[16] = test system: NCI-H460; assay: Anticancer activity against human NCI-H460 cells after 48 hrs by SRB assay; conditions: NCI-H460, 48 h
[17] = test system: CCRF-CEM; assay: Anticancer activity against human CCRF-CEM cells after 48 hrs by SRB assay; conditions: for CC50: read-out: LC50 (the source's name); summary of the method: as §1
[18] = test system: SNB-19; assay: Anticancer activity against human SNB19 cells after 48 hrs by SRB assay; conditions: SNB-19, 48 h; for CC50: read-out: LC50 (the source's name)
[19] = test system: HCT-15; assay: Anticancer activity against human HCT15 cells after 48 hrs by SRB assay; conditions: HCT-15, 48 h; for CC50: read-out: LC50 (the source's name); summary of the method: as §1
[20] = test system: OVCAR-5; assay: Anticancer activity against human OVCAR5 cells after 48 hrs by SRB assay; conditions: OVCAR-5, 48 h; for CC50: read-out: LC50 (the source's name)
[21] = test system: PC-3; assay: Anticancer activity against human PC3 cells after 48 hrs by SRB assay; conditions: PC-3, 48 h; for CC50: read-out: LC50 (the source's name)
[22] = test system: OVCAR-4; assay: Anticancer activity against human OVCAR4 cells after 48 hrs by SRB assay; conditions: OVCAR-4, 48 h; for CC50: read-out: LC50 (the source's name)
[23] = test system: NCI-H23; assay: Anticancer activity against human NCI-H23 cells after 48 hrs by SRB assay; conditions: NCI-H23, 48 h
[24] = test system: MDA-MB-435; assay: Anticancer activity against human MDA-MB-435 cells after 48 hrs by SRB assay; conditions: MDA-MB-435, 48 h; for CC50: read-out: LC50 (the source's name); summary of the method: as §1
[25] = test system: SK-MEL-2; assay: Anticancer activity against human SK-MEL-2 cells after 48 hrs by SRB assay; conditions: SK-MEL-2, 48 h; for CC50: read-out: LC50 (the source's name)
[26] = test system: K562; assay: Anticancer activity against human K562 cells after 48 hrs by SRB assay; conditions: K562, 48 h; for CC50: read-out: LC50 (the source's name); summary of the method: as §1
[27] = test system: MOLT-4; assay: Anticancer activity against human MOLT4 cells after 48 hrs by SRB assay; conditions: MOLT-4, 48 h; for CC50: read-out: LC50 (the source's name)

O=C(NCCNc1nccc(-c2c(-c3cccc(O)c3)nc3sccn23)n1)Nc1cccc(C(F)(F)F)c1
GI50 [1]: 2.62 µM | TGI [1]: 8.43 µM | CC50 [1]: 28.9 µM | GI50 [2]: 4.16 µM | LC50 [2]: > 100 µM | TGI [2]: 36.6 µM | GI50 [3]: 6.13 µM | TGI [3]: 26 µM | CC50 [3]: > 100 µM | GI50 [4]: 1.79 µM | TGI [4]: 3.39 µM | CC50 [4]: 6.41 µM | GI50 [5]: 2.78 µM | TGI [5]: 6.98 µM | CC50 [5]: 29.9 µM | GI50 [6]: 3.45 µM | TGI [6]: 10.8 µM | CC50 [6]: 49.9 µM | GI50 [7]: 9.99 µM | LC50 (concentration killing 50% of tumour cells) [7]: 81 µM | TGI [7]: 28.5 µM | GI50 [8]: 3.48 µM | TGI [8]: 13.1 µM | CC50 [8]: 93.4 µM | GI50 [9]: 3.52 µM | TGI [9]: 12.3 µM | CC50 [9]: > 100 µM | GI50 [10]: 1.67 µM | TGI [10]: 3.33 µM | CC50 [10]: 6.67 µM | GI50 [11]: 2.85 µM | LC50 [11]: > 100 µM | TGI [11]: 6.03 µM | GI50 [12]: 1.94 µM | TGI [12]: 6.51 µM | CC50 [12]: 28.2 µM | GI50 [13]: 3.45 µM | TGI [13]: 14.6 µM | CC50 [13]: > 100 µM | GI50 [14]: 2.41 µM | TGI [14]: 5.1 µM | CC50 [14]: 12.9 µM | GI50 [15]: 13.1 µM | TGI [15]: 36.9 µM | CC50 [15]: > 100 µM | GI50 [16]: 4.79 µM | LC50 [16]: 83.5 µM | TGI [16]: 20.8 µM | GI50 [17]: 3.25 µM | TGI [17]: 13.7 µM | CC50 [17]: > 100 µM | GI50 [18]: 5.08 µM | TGI [18]: 36.2 µM | CC50 [18]: > 100 µM | GI50 [19]: 4.26 µM | TGI [19]: 24.1 µM | CC50 [19]: > 100 µM | GI50 [20]: 16.3 µM | TGI [20]: 65.3 µM | CC50 [20]: > 100 µM | GI50 [21]: 2.94 µM | TGI [21]: 12.6 µM | CC50 [21]: > 100 µM | GI50 [22]: 3.97 µM | TGI [22]: 14.2 µM | CC50 [22]: 39.7 µM | GI50 [23]: 4.62 µM | LC50 (50% lethal concentration) [23]: > 100 µM | TGI [23]: 32.5 µM | GI50 [24]: 2.04 µM | TGI [24]: 4.94 µM | CC50 [24]: 41 µM | GI50 [25]: 2.8 µM | TGI [25]: 6.07 µM | CC50 [25]: 36 µM | GI50 [26]: 3.42 µM | TGI [26]: 57.1 µM | CC50 [26]: > 100 µM | GI50 [27]: 3.6 µM | TGI [27]: 14.6 µM | CC50 [27]: > 100 µM

O=C(NCCNc1nccc(-c2c(-c3cccc(O)c3)nc3sccn23)n1)c1ccccc1
GI50 [1]: 4.15 µM | TGI [1]: 17.5 µM | CC50 [1]: 43.4 µM | GI50 [2]: 25 µM | TGI [2]: > 100 µM | GI50 [3]: 26.3 µM | TGI [3]: > 100 µM | CC50 [3]: > 100 µM | GI50 [4]: 0.434 µM | TGI [4]: 12.3 µM | CC50 [4]: 37.3 µM | GI50 [5]: 12.1 µM | TGI [5]: 28.5 µM | CC50 [5]: 67.1 µM | GI50 [6]: 6.79 µM | TGI [6]: 38.3 µM | CC50 [6]: > 100 µM | GI50 [7]: 7.95 µM | TGI [7]: 45.3 µM | GI50 [8]: 3.61 µM | TGI [8]: 50.8 µM | CC50 [8]: > 100 µM | GI50 [9]: 7.05 µM | TGI [9]: 31.5 µM | CC50 [9]: > 100 µM | GI50 [10]: 3.6 µM | TGI [10]: 28.7 µM | CC50 [10]: > 100 µM | GI50 [11]: 10.2 µM | TGI [11]: 29.6 µM | GI50 [12]: 0.211 µM | TGI [12]: 1.37 µM | CC50 [12]: 25.2 µM | GI50 [13]: 15.5 µM | TGI [13]: 87 µM | CC50 [13]: > 100 µM | GI50 [14]: 4.14 µM | TGI [14]: 22.2 µM | CC50 [14]: 98.1 µM | GI50 [15]: 11.3 µM | TGI [15]: 36.8 µM | CC50 [15]: > 100 µM | GI50 [16]: 10.4 µM | TGI [16]: 27.5 µM | GI50 [17]: 3.38 µM | TGI [17]: 34.1 µM | CC50 [17]: > 100 µM | GI50 [18]: 29.4 µM | TGI [18]: > 100 µM | CC50 [18]: > 100 µM | GI50 [19]: 18.8 µM | TGI [19]: 62.2 µM | CC50 [19]: > 100 µM | GI50 [20]: 18.3 µM | TGI [20]: 61.8 µM | CC50 [20]: > 100 µM | GI50 [21]: 11.9 µM | TGI [21]: 65.7 µM | CC50 [21]: > 100 µM | GI50 [22]: 13.9 µM | TGI [22]: 84.6 µM | CC50 [22]: > 100 µM | GI50 [23]: 10 µM | TGI [23]: 30.7 µM | GI50 [24]: 0.578 µM | TGI [24]: 12.8 µM | CC50 [24]: 71.3 µM | GI50 [25]: 2.94 µM | TGI [25]: 12.9 µM | CC50 [25]: 48.8 µM | GI50 [26]: 9.11 µM | TGI [26]: > 100 µM | CC50 [26]: > 100 µM | GI50 [27]: 13.5 µM | TGI [27]: 74.2 µM | CC50 [27]: > 100 µM

From ChEMBL document CHEMBL1914423, “New imidazo[2,1-b]thiazole derivatives: synthesis, in vitro anticancer evaluation, and in silico studies” (Eur J Med Chem, 2011)
